Screening results as filed in PubChem.
A selection: hits, their analogues and other compounds. The true share with any hit is near 2.6%.
T cell modulator: modulators of CD8 T cell-vesicle binding, primary screen, mouse 2C CD8+ T cells, flow cytometry | response (vesicle binding), % at 7 µM | actives 0.068% (n = 330,000) | 2C CD8+ T cell-vesicle binding; stronger effect = lower value | AID 2052, 2009;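 active means response, share of CD8 T cells binding vesicles, and their 90th percentile fluorescence all below set limits, cut at about 80% in these data, passing the limit was not always enough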;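 further: values below 100% mean blocked vesicle binding to the CD8+ T cells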
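Incubation: binding step 1.5 h, 37 °C, antibody labelling 20 min, ice; system: murine 2C transgenic CD8+ T lymphocytes; technique: cytometric PE anti-B7-1 and Alexa647 anti-CD8 signals after 1% paraformaldehyde fixation; also added: QL9-charged Drosophila Ld/ICAM-1/B7-1 vesicles; control set: naked versus QL9-loaded vesicles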
SKN-1 inh: suppressors of acrylamide-induced Pgst-4::GFP reporter in worms, primary screen, SKN-1 inhibitor project, whole organism, uHTS, GFP/RFP fluorescence ratio, strain VP596; C. elegans VP596 Pgst-4::GFP/RFP ratio, 24 h; inhibition, % at 21.8 µM; actives 0.49% (n = 360,000);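 active means interference check ratio from 0.5 to 1.5 plus GFP to RFP signal ratio inhibition reaching or exceeding a fixed threshold, cut at about 30% in these data, passing the limit was not always enough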
Myeloid diff MLP: induction of myeloid progenitor differentiation, primary screen, cell-based, flow cytometry, MLPCN library; ER-HoxA9 myeloid progenitors, lysozyme-GFP differentiation; calls only at 10 µM; actives 1% (n = 360,000); AID 624256, 2012;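 active means normalized GFP-positive differentiation at or above the plate's own cutoff, the solvent-only control mean plus 3 SD; inconclusive means no clear call, values can overlap the other calls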;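 further: cells exposed to compound for four days before flow analysis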
Rin1 Abl inh: inhibitors of Rin1-Abl protein binding, primary screen, biochemical, TR-FRET; Tyrosine-protein kinase ABL1 (Homo sapiens) + Ras and Rab interactor 1 (Homo sapiens), …; inhibition, % at 7.35 µM; actives 0.4% (n = 360,000); AID 588664, 2011; in the data active means inhibition above about 5%, passing the limit was not always enough
GRK2 aptamer HTS: compounds blocking aptamer binding on GRK2 – biochemical, human GRK2, bead flow cytometry, HTS, primary screen; Beta-adrenergic receptor kinase 1 (Homo sapiens), P25098; FAM-aptamer displacement from GRK2; inhibition of aptamer binding, % at 10 µM; actives 0.59% (n = 330,000); AID 488847, 2010;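 active means inhibition of aptamer binding above 40%, roughly 3 SD of noise, on plates passing a quality check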;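 further: median bead fluorescence of bound FAM aptamer so fluorescent compounds give negative values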
Target sequence (P25098 whole entry, looked up): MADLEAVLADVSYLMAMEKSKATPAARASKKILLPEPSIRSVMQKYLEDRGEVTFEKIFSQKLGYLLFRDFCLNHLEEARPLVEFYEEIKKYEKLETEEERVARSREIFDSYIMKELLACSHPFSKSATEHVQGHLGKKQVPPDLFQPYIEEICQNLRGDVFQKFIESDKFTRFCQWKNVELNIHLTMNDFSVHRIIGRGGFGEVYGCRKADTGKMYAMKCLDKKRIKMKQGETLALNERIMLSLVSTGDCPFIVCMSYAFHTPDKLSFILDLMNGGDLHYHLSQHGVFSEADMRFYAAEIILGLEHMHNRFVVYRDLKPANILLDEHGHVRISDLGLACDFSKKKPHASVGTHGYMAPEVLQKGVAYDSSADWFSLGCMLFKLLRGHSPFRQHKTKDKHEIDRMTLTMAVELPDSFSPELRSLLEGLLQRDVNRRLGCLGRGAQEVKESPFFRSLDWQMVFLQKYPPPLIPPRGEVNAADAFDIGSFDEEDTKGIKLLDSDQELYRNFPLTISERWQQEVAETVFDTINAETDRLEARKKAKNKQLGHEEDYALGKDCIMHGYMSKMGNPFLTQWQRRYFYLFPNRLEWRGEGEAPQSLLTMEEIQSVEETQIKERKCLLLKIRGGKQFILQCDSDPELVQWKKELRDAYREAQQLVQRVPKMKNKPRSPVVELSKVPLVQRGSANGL
Rce1 inhib: yeast Rce1p protease inhibitors, primary screen, biochemical, fluorescence, cell-free homogeneous. yeast membranes, quenched prenylated peptide cleavage fluorescence. calls only. actives 0.27% (n = 290,000);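 active means fall in fluorescence gain of 50% or more versus controls, with final raw signal at or below 3038400; inconclusive means same 50% fall but final raw signal above 3038400; inactive means fall in fluorescence gain under 50%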
Myeloid diff CP1: inducers of myeloid progenitor differentiation, confirmation, cell-based, GFP/Mac1 flow cytometry, cherry pick 01; shares compounds with Myeloid diff MLP; ER-HoxA9 myeloid progenitors, GFP/Mac1 double-positive flow; calls only; actives 2% (n = 2,300);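 active means share of green or green-and-red cells above 9 and 9% in run 1 or 4 and 3% in run 2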
GFP autofluor: compound fluorescence in myeloid differentiation counter-screen. shares compounds with Myeloid diff MLP. ER-HoxA9 myeloid progenitors, no estrogen, GFP autofluorescence flow cytometry; vehicle wells 0%, positive control 100%. fluorescence response, % (test concentration not listed). actives 7.4% (n = 2,300);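 active means over 5% cells positive for green fluorescent reporter, or over 2% positive for both it and APC stain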
A number is an active result; 0 = inactive; ? = inconclusive; - = no result given; + = active, no number.

SMILES	T cell modulator	SKN-1 inh	Myeloid diff MLP	Rin1 Abl inh	GRK2 aptamer HTS	Rce1 inhib	Myeloid diff CP1	GFP autofluor
CCOc1ccccc1CN(Cc1ccco1)S(=O)(=O)c1ccc(-n2cnnn2)c(OC)c1	-	0	+	0	-	0	0	0
COC(=O)c1cc(S(=O)(=O)N2CCN(c3cccc(C)c3C)CC2)c[nH]1	0	0	0	0	0	0	-	-
Clc1ccc(-c2cn(-c3ccccc3)c3[n+]2CCS3)cc1	0	0	-	0	0	0	-	-
CCOC(=O)C1(CC2CCCCO2)CCN(Cc2cn[nH]c2-c2cccc(F)c2)CC1 (centres undefined)	0	0	0	0	0	0	-	-
O=C(CCc1ccccc1)Nc1cc2c3c(c1)CC(=O)N3CCC2	0	0	0	0	0	0	-	-
Cc1ccccc1NS(=O)(=O)c1cc(C(=O)NCCC2=CCCCC2)ccc1Cl	-	0	0	0	0	0	-	-
CC1(C)N=C(N)NC(Nc2ccc(Br)cc2)=N1	0	0	+	0	0	0	0	0
O=C(O)[C@@H]1Cc2ccccc2N1	0	0	+	0	0	0	0	5.4
COc1ccc(/C=C2\SC(=S)N(NS(=O)(=O)c3ccc(C)cc3)C2=O)c(OC)c1	0	0	0	0	0	0	0	0
COc1cc(CNC(=O)c2cc(-c3ccc(F)cc3C)n[nH]2)cc(OC)c1	-	0	0	0	-	-	-	-
Cc1nc(NCC2CCCO2)c2nnn(Cc3c(F)cccc3Cl)c2n1 (centres undefined)	0	0	0	0	0	0	-	-
Cc1cc(C)nc(-n2nc(C)cc2NC(=O)CN2CCCC(C)C2)n1 (centres undefined)	0	0	0	0	0	0	-	-
CCNC(=O)NC1(C(=O)N2CCC(Cc3ccccc3)CC2)CCCCC1	0	0	+	0	0	0	0	0
CCN(CC)c1c([N+](=O)[O-])c(=O)oc2ccccc12	0	0	0	0	0	0	-	-
O=C(Nc1ccc(Cc2ccncc2)cc1)C1CCC(N2C(=O)C3C4C=CC(C5CC45)C3C2=O)CC1 (centres undefined)	0	0	+	0	0	0	0	0
COc1cc(NC(=O)COC(=O)/C=C/c2ccccc2Cl)cc(OC)c1	0	0	0	0	0	0	0	0
Cc1ccc(CNC(=O)COC(=O)COc2ccc(C#N)cc2)cc1	0	0	0	0	0	-	-	-
Cc1ccc(C(=O)Nc2cccc(C(=O)N/N=C/c3ccc(O)cc3)c2)cc1	0	0	+	0	0	0	0	0
c1ccc(COc2ccc(OCCn3cncn3)cc2)cc1	0	0	0	0	0	0	0	0
Cc1ccc(S(=O)(=O)NC(CC(C)C)C(=O)Oc2ccc3c4c(c(=O)oc3c2)CCC4)cc1 (centres undefined)	0	0	0	0	0	0	-	-
CC(C)=C1SC(N2CCCCC2)=NC1=O	0	0	0	0	0	0	-	-
Cc1ccc(C2=NCCNC2=O)c(C)c1	0	0	0	0	0	0	0	0
O=C1COc2ccc(C(=O)/C=C/c3ccccc3)cc2N1	0	0	0	0	0	0	0	0
CC(C)N1CCc2c(sc(NC(=O)c3nc4ccccc4s3)c2C(N)=O)C1	0	0	+	0	0	0	0	0
COc1ccc(C(c2nnnn2-c2ccc(OC)cc2)N2CCN(C/C=C/c3ccccc3)CC2)cc1 (centres undefined)	-	0	0	0	-	-	-	-
SMILES	T cell modulator	SKN-1 inh	Myeloid diff MLP	Rin1 Abl inh	GRK2 aptamer HTS	Rce1 inhib	Myeloid diff CP1	GFP autofluor
CCOC(=O)c1c(C)[nH]c(C(=O)COC(=O)/C=C/c2ccc(O)c(OC)c2)c1C	0	0	0	0	0	0	0	0
N=C1C(c2ccccc2)=C(O)CN1CCO	0	0	0	0	0	-	-	-
COc1ccccc1CNS(=O)(=O)c1ccc2c(c1)CCCN2C(C)=O	0	0	0	0	0	0	-	-
COc1ccc(C(=O)N/C(=C/c2ccc(Cl)cc2)C(=O)Nc2ccc(C(=O)O)cc2)cc1	0	0	0	0	0	0	-	-
COCCNc1c2c(nc3c(-c4ccccc4)c(C)nn13)CCCC2	0	0	0	0	0	0	-	-
Cc1cccnc1NC(=O)c1ccc([N+](=O)[O-])o1	0	0	0	0	0	0	-	-
COc1ccc(N2C(c3ccsc3)=Cc3cc4c(cc3C2c2c[nH]c3ccccc23)OCO4)cc1 (centres undefined)	-	0	+	-	-	-	0	0
CN1/C(=C\C(=O)Nc2ccc(Br)cc2)C(C)(C)c2ccccc21	0	0	0	0	0	0	-	-
c1ccc2nc(-c3nccs3)ccc2c1	0	0	0	0	0	-	-	-
CCNC(C(=O)c1c[nH]c2c(CC)cccc12)c1ccccc1 (centres undefined)	0	0	0	0	0	0	-	-
O=C(N/N=C/c1ccncc1)c1ccc(COc2cccc3cccnc23)cc1	0	0	0	0	0	0	-	-
CCCN1C(=O)c2cccc3c(N4CCCCC4)ccc(c23)C1=O	0	0	+	0	0	0	0	0
Cn1c(NCc2cccnc2)nc2cc(-c3cccc(C(=O)NCCO)c3)sc2c1=O	-	0	+	0	-	-	0	0
CN(C)c1ccc(CNC(=O)C2CCC(CNc3c(N4CCCCC4)c(=O)c3=O)CC2)cc1 (centres undefined)	0	0	0	0	0	0	-	-
Cc1cccc(N2CCN(C(=O)c3ccc4c(c3)OCCO4)CC2)c1C	0	0	+	0	0	0	+	0
Cc1ccc(OCC(=O)Nc2nnc(S(=O)(=O)N3CCC(C)CC3)s2)cc1	0	0	?	0	0	0	-	-
COc1ccc(S(=O)(=O)NCC(=O)Nc2cccc(C)c2C)cc1OC	0	0	0	0	0	0	-	-
COC(=O)c1ccccc1NC(=O)C1CCC(=O)N1S(=O)(=O)c1ccc(C)cc1 (centres undefined)	0	0	0	0	0	0	0	0
